Assay outcomes (PubChem BioAssay)
STAT3 act: STAT3 signaling activation | U3A cells, IL-6 STAT3-luciferase reporter, luminescence; 100% = signal with IL-6 EC80 alone | activation (% of control), % at 5.6 µM | actives 0.91% (n = 190,000) | AID 871;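 active = activation above the screen-wide mean of compound activation plus 3 SD, cut at about 130% in these data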;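 also: 0% = background luminescence of wells with medium and substrate only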
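Material: STAT1-lacking human U3A cells, STAT3 luciferase reporter | Benchmarks: IL-6-only wells as 100% reference | Probe or stimulus: IL-6 (33 ng/mL) | Timing: Compound 1 h, then IL-6 6 h at 37 °C | Detection: Luminescence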
STAT3 inh: reduces IL-6 driven STAT3 reporter signal. AID 862. actives 0.89% (n = 190,000). inhibition, % at 5.5 µM. U3A cells, IL-6 STAT3-luciferase reporter, luminescence; host cell line lacks STAT1;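 active = inhibition above the mean inhibition across all screened compounds plus 3 SD, cut at about 44% in these data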;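 also: 0% = DMSO only wells and 100% = 100 µM nifuroxazide control wells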
HSV replic up: increases HSV replication in cells; HSV replication augmentation in cells, fold increase; actives 0.005% (n = 220,000); maximum fold increase; AID 1956; in the data active = maximum fold increase above about 1.5; inconclusive = no clear call, values can overlap the other calls; tested in PC3 cells
STAT1 activator: increases IFN-gamma driven STAT1 reporter signal; NIH 3T3 STAT1-luciferase reporter, luminescence; 100% = IFN-gamma alone, no compound; activation (% of control), % at 5.5 µM; actives 2.6% (n = 200,000);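 active = activation above the screen-wide mean activation plus 3 SD, cut at about 130% in these data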;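 also: raw ratio to IFN-gamma control signal so 100% means no change and 0% no light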
STAT1 blocker: STAT1 signaling inhibition | NIH 3T3 STAT1-luciferase reporter, IFN-gamma, luminescence | inhibition, % at 5.5 µM | actives 0.35% (n = 200,000);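 active = inhibition above a set limit, the mean inhibition across all tested compounds plus 3 SD, cut at about 34% in these data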;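 also: 0% = IFN-gamma with DMSO and 100% = IFN-gamma with 300 µM nifuroxazide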
KCC2 mod: modulators of human KCC2 chloride dependent transport; actives 2.2% (n = 190,000); AID 1456; Q9H2X9; B-score of Tl+ flux slope (higher = more flux/activation; lower = inhibition) at 10 µM; KCC2 cells, thallium flux FluoZin-2 fluorescence;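 active = thallium flux slope and its plate-corrected score both differing from the plate sample mean at a set confidence after two filtering rounds, in either direction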;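 also: slope of fluorescence scaled to starting intensity during 10 to 20 s after thallium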
An asterisk follows results filed as active; i = inactive; ? = inconclusive; / = no result given. This is a sample that favours compounds with a hit; in the whole collection about 5.5% have one here.

SMILES	STAT3 act	STAT3 inh	HSV replic up	STAT1 activator	STAT1 blocker	KCC2 mod
CC(=O)Nc1ccc(N2C(C(C)=O)=NN(c3ccc(Cl)cc3)C2c2sccc2C)cc1 (stereo unspecified)	115.3	-14.1	i	98.6	1.5	-0.805
Cn1cc(Br)c(C(=O)Nc2nccs2)n1	105.7	-1.6	/	101.2	-1.4	-0.0556
Cn1cnnc1SCC(=O)Nc1ccc2nc(SCc3ccccc3F)sc2c1	114.1	-15.6	i	145.8*	-51.7	/
C[C@H]1CC[C@H]2C(=O)N3[C@H](c4ccccc4Br)[C@@H](C)CC[C@H]3C(=O)N2[C@@H]1c1ccccc1Br	106.6	-10.7	/	98.4	1.8	4.37*
Cc1cccc2cc(C#N)c(SCCN3CCCCC3)nc12	104.5	-5.5	i	105.4	-5.8	3.57*
COc1ccc(N(C(=O)c2ccco2)C(C(=O)NC2CCCCC2)c2cccs2)cc1OC (stereo unspecified)	100.7	2.5	i	96.0	6.4	0.551
CCN(CC)c1ccc(C(=S)NC2CCCCC2)cc1	99.2	5.8	i	110.4	-14.6	-1.43
Cc1nc(NC(=O)c2oc3ccccc3c2C)sc1C(=O)N(C)C	86.2	21.2	i	139.4*	-43.1	0.114
COc1ccc(-c2[nH]ncc2CN2CCC(C(=O)N3CCOCC3)CC2)c(F)c1	103.6	-0.7	i	105.5	-8.1	-0.679
COc1ccc(NC(=S)Nc2ccccn2)c(OC)c1	113.8	-7.8	i	136.4*	-40.4	0.0148
O=C(O)c1cccc(NC2=C(Cl)C(=O)c3ccccc3C2=O)c1	121.4	-19.5	i	99.4	2.3	-2.27
Cc1cc(C)nc(N/C(=N\S(=O)(=O)Cc2ccccc2)Nc2ccccc2Br)n1	97.7	0.4	i	95.4	7.1	3.6
Cc1nn2cc(-c3ccc(Cl)cc3)cnc2c1Cl	94.1	8.7	i	140.2*	-44.6	1.21
Cc1ccc(C(=O)NC(=S)NNC(=O)COc2ccccc2C)cc1	112.4	-15.9	i	107.9	-8.3	31.1*
Cc1ccc(-n2c(SCC(=O)NC3CCS(=O)(=O)C3)nc3ccccc3c2=O)cc1 (stereo unspecified)	100.5	-0.9	i	94.2	6.2	-0.574
Cn1c(-c2ccccc2)c(CCO)c2ccccc21	96.4	7.6	i	98.1	2.1	-0.543
O=C(/C=C/c1cn(CC(O)CN2CCCCC2)c2ccccc12)c1ccccc1 (stereo unspecified)	/	/	i	/	/	0.18
COc1ccc(N2CCN(C(=O)c3cc4c(-c5ccc(Cl)cc5)nn(C)c4s3)CC2)cc1	133.3*	-29.9	i	89.5	11.5	/
CC1CCC(NC(=O)c2ccc3nc[nH]c3c2)CC1 (stereo unspecified)	109.7	-7.0	i	128.6*	-31.3	0.279
O=[N+]([O-])c1ccc(-c2nc3ccc([N+](=O)[O-])cc3[nH]2)cc1	93.7	18.5	i	131.2*	-34.6	/
CCCOC(=O)c1ccc(NC(=O)c2ccoc2C)cc1	103.5	-4.4	i	140.9*	-44.3	0.16
Cc1ccc2c(C(=O)CCl)c(C)[nH]c2c1	/	/	i	/	/	1.42
COc1ccc(C2C(C(=O)O)CCC(=O)N2c2ccc(C)cc2)cc1OC (stereo unspecified)	/	/	i	/	/	1.69
Cc1cc(C(=O)COC(=O)c2ccc(Br)o2)c(C)n1C	100.2	5.6	i	135.0*	-37.5	0.579
CCn1c(SCC(=O)Nc2ncc(C(F)(F)F)cc2Cl)nnc1-c1ccccc1	104.8	-7.3	i	103.0	-3.3	0.0184
SMILES	STAT3 act	STAT3 inh	HSV replic up	STAT1 activator	STAT1 blocker	KCC2 mod
Cc1cc(S(=O)(=O)Nc2c(C(=O)O)[nH]c3ccccc23)ccc1F	134.7*	-34.4	i	95.7	4.6	/
C#CCNc1nc(CC)nc2c1nnn2Cc1ccccc1F	115.6	-13.1	i	89.3	11.5	/
CCc1nnc(N2C(=O)c3cccc4cccc(c34)C2=O)s1	135.0*	-40.9	i	97.3	3.0	0.989
COc1ccccc1NC(=O)CSc1nccc(=O)[nH]1	108.3	-6.8	i	95.0	6.7	0.14
CN(C(=O)CCc1nc(-c2ccccc2F)no1)c1ccccc1	92.5	9.2	i	105.9	-6.2	-0.273
Cc1cc(C2=NNC(=NC3CC3)SC2)c(C)n1-c1ccccc1F	13.9	101.8*	i	20.8	88.8*	0.265
O=C(COC(=O)c1cccc(S(=O)(=O)N2CCOCC2)c1)Nc1nc(-c2ccccc2Cl)cs1	83.5	22.9	i	96.9	3.4	0.0205
Cc1cc(Cl)ccc1NC(=S)N1CCN(Cc2ccc3c(c2)OCO3)CC1	93.3	11.2	i	94.1	6.5	-0.116
CNC(=O)c1ccsc1NC(=O)c1ccc2c(c1)CCCC2	121.6	-25.2	/	130.8*	-33.9	0.281
Cc1ccc(N(CC(=O)NCC2CCCO2)C(=O)Cn2nnc(-c3cccs3)n2)cc1 (stereo unspecified)	97.0	5.8	i	94.3	4.5	0.123
COc1ccc2cnn(CCOc3ccccc3)c(=O)c2c1OC	73.7	34.6	i	146.5*	-50.8	-1.14
COc1cccc2c1C(=O)c1c(O)c3c(c(O)c1C2=O)C[C@@](O)(C(C)=O)C[C@@H]3O[C@H]1C[C@H](N)[C@H](O)[C@H](C)O1	60.7	46.8*	/	364.8*	-291.1	i
O=C(O)c1c(Cl)nc2ccccn12	104.3	-3.9	i	92.8	5.4	0.547
CCc1ccc(NC(=O)c2cc(-c3cccs3)on2)cc1	97.0	11.6	i	136.1*	-41.8	0.514
CN(C)c1ccc(N=Cc2nc(-c3ccccc3)oc2O)cc1	88.2	18.0	?	109.6	-10.6	-2.41
CCCCn1c(-c2csc(C(C)C)c2)n[nH]c1=S	93.3	11.4	i	95.3	5.3	20.5*
O=C(NCCOC12CC3CC(CC(C3)C1)C2)c1cccc(Br)c1	107.2	-0.8	i	102.3	-2.6	1.57
COc1ccc(-c2cc(C(=O)Nc3nc4c(C)cccc4s3)c3ccccc3n2)cc1OC	133.6*	-41.8	i	92.1	8.6	0.184
CC(C)c1ccc(-n2cccc2/C=C2/C(=N)N3C=CSC3=NC2=O)cc1	92.4	6.7	i	100.9	-1.0	22*
Cc1nnc(-c2cnn(C)c2N)n1CCCN1CCOCC1	101.2	5.4	i	106.8	-8.8	0.32
COC(=O)C(C)N(C(=O)c1cccc2ccccc12)c1c(C)cccc1C (stereo unspecified)	99.5	2.1	i	99.0	1.0	-3.72*
CCOC(=O)c1ccc(NC(=O)CSc2nnc(CNc3ccc(C)cc3)n2C)cc1	101.2	2.2	i	104.2	-4.5	-0.104
C/C(=N\N(c1ccccc1)c1ccccc1)c1ccco1	109.7	-10.2	i	102.8	-3.1	-0.361
N#CCc1nc2ccccc2c(=O)[nH]1	/	/	i	/	/	0.421
CC1=NN(c2ccccc2)C(=O)C1C(=O)c1ccc(Cl)cc1 (stereo unspecified)	106.4	-6.6	/	100.8	-0.9	7.85*
